Assay: Toxicity liver stage against HepG2, at 10uM
Type: cell-based
Set-up: test concentration 10 uM, cell line HepG2-A16-CD81EGFP
Details: human, HepG2-A16-CD81EGFP cells; read-out: INHIBITION
Method in brief: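 Uninfected HepG2-A16-CD81EGFP cells, 3 × 10^3 per well, 1536-well, plated on prespotted compound at 10 μM final, parasite-free screening media added to match infected plates; puromycin 10 μM positive, DMSO 0.5% negative; run in parallel with 48 h PbLuc assay at 37 °C, 5% CO2; viability by CellTiter-Glo luminescence, normalized to controls.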

Row | Compound | cytotoxicity at 10 µM
1 | Cn1c(CC(=O)O)c(Sc2ccccc2)c2ccccc21 | 4.35%
2 | COc1cccc(CNc2c(O)c(=O)c2=O)c1 | 5.78%
3 | COc1ccc(C)cc1NC(=O)Nc1cnc(O)nc1O | -3.79%
4 | CC1=C(c2ccc(F)cc2)S(=O)(=O)N=C1N1CCc2ccccc21 | -1.29%
5 | COCC(O)CN1CCC(=O)N(CC(=O)C(C)(C)C)Cc2ccccc21 (stereo not given) | 6.31%
6 | CC(C)CC(=O)N1CC(=O)N(CCc2ccccc2)CC(O)C1 (stereo not given) | -6.4%
7 | CCOC(=O)N1CC(=O)N(Cc2cccc(OC)c2OC)CC(O)C1 (stereo not given) | -3.66%
8 | O=C(Cc1csc(-c2ccccc2F)n1)NCc1cccc(C(=O)O)c1 | -5.48%
9 | O=S(=O)(c1ccccc1Br)N1CCC2(CC1)OCCS2 | -1.86%
10 | COCCN(Cc1ccoc1)S(=O)(=O)c1ccc(F)c(C)c1 | -7.15%
11 | c1coc(CN2CC[C@@H]3O[C@@H](COCc4ccncc4)CC[C@@H]32)c1 | -155%
12 | O=C(O)C1CCN(C(=O)Cn2ccc3c(Cl)cccc32)CC1 | -3.91%
13 | CC(=O)c1cccc(S(=O)(=O)NCCNC(=O)c2snnc2C)c1 | -0.302%
14 | CCn1nccc1CN(C)c1nc(N)nc2c1nc(C)n2C | -4.83%
15 | CSCc1cccc(S(=O)(=O)NCCO)c1 | -0.138%
16 | CCOc1ccc2oc(-c3cnn(C)c3C)c(O)c(=O)c2c1 | 7.72%
17 | Cc1nc(Nc2ncccn2)cc(C2CCCN2C)n1 (stereo not given) | -16.5%
18 | CN(C)C(=O)CN1CCC(c2cncc(-c3cccc(Cl)c3)n2)CC1 | -33.3%
19 | Cc1cc2c(=O)n3c(nc2s1)CCN(C(=O)c1ccn(C)n1)CC3 | -9.68%
20 | Cc1cc(N)cc(C2CN(Cc3cc[nH]n3)CCO2)n1 (stereo not given) | -29.1%
21 | Cc1nc(NC2CCCC2)cc(C2CCN2C(=O)c2cnn(C)c2)n1 (stereo not given) | 8.89%
22 | O=S1(=O)NC2(CCCN(Cc3ccc(F)cc3)C2)COc2ccccc21 (stereo not given) | 7.63%
23 | Clc1snnc1CN(Cc1cccs1)C1CC1 | -8.78%

Row | Compound | cytotoxicity at 10 µM
24 | CSCC(=O)N1CCOC(c2nc(C(C)(C)C)n[nH]2)C1 (stereo not given) | -9.58%
25 | Cc1ccc(CNC(=O)COc2ccc3c(c2)OCC3O)cc1 (stereo not given) | -5.67%
26 | Cc1ccccc1Cn1cnc2oc(C)c(C(=O)O)c2c1=O | -1.49%
27 | COCC(=O)N(C)Cc1ccc(F)c(F)c1 | -140%
28 | CCCc1n[nH]c(C2CN(C(=O)CCn3cc(C)cn3)CCO2)n1 (stereo not given) | 10.3%
29 | C[C@@H]1CN(Cc2ccccc2)CCN1C(=O)NCc1nccs1 | -142%
30 | CCOCC1CCN(C(=O)c2sc(C)cc2OC(F)F)CC1 | 7.95%
31 | CN(C)C(=O)c1cccc(NC(=O)N2CCCC(C(F)(F)F)C2)c1 (stereo not given) | 6.37%
32 | Cn1ccnc1CN1C[C@@H](CN2CCCC2)[C@@H](CO)C1 | 4.34%
33 | Cc1cc2ccccc2n1CCC(=O)NCCCc1nnc(N)s1 | 19.6%
34 | c1cc(CN2CCC(Cc3noc(C4CC4)n3)CC2)c2c(c1)OCO2 | 7.69%
35 | O=C(COCc1ccccc1)N1CCCC(OCc2cccnc2)C1 (stereo not given) | -2.65%
36 | Cc1ccc(OC2(C(=O)O)CCN(C(=O)c3cccs3)CC2)cn1 | 0.92%
37 | CC(=O)c1cc(CC(=O)NCc2cccc(F)c2F)cs1 | 2.95%
38 | CC(C)n1ccnc1C1CCCN(c2cncc(N(C)C)n2)C1 (stereo not given) | 10.1%
39 | CCn1c(C)cc(C(=O)N2C[C@@H](C(=O)O)[C@H](c3ccccc3C)C2)c1C | -7.71%
40 | Cc1cccnc1C(Nc1nccc(C2CCCC2)n1)C1CC1 (stereo not given) | -121%
41 | O=C1CCC2(CCNCC2)CN1Cc1nncn1CCc1ccccc1 | -10.1%
42 | CC(=O)Nc1nc(CN2CCCCC2Cn2cncn2)cs1 (stereo not given) | 1.12%
43 | CC(O)CN1CCC(CNCc2ccccc2C(F)(F)F)CC1 (stereo not given) | -9.27%
44 | COc1cc(N2C[C@H]3CN(C(=O)c4cccnc4)C[C@H]3C2)ncn1 | -141%
45 | c1ccc(CN2CCc3ncnc(C4CC4)c3CC2)cc1 | -156%

— ChEMBL document CHEMBL4513216, “Probing the Open Global Health Chemical Diversity Library for Multistage-Active Starting Points for Next-Generation Antimalarials” (ACS Infect Dis, 2020)
